Data reported in ChEMBL document CHEMBL1152967, “Scalarane-based sesterterpenoid RCE-protease inhibitors isolated from the Indonesian marine sponge Carteriospongia foliascens” (J Nat Prod, 2009).
Converted amounts (≈) assume the structure as drawn.

Legend:
[1] = Cytotoxicity against human MDA468 cells harboring mutated PTEN and p53 after 3 days; format: functional, cell-based; details: MDA-MB-468, 72 h
Caco-2 = test: Cytotoxicity against human Caco-2 cells harboring wild type Ras after 3 days; format: functional, cell-based; details: Caco-2, 72 h
CAAX prenyl protease 2 = biological target: T1, CAAX prenyl protease 2 (Homo sapiens, UniProt Q9Y256); test: Inhibition of human RCE1
T1 sequence (Q9Y256 whole entry): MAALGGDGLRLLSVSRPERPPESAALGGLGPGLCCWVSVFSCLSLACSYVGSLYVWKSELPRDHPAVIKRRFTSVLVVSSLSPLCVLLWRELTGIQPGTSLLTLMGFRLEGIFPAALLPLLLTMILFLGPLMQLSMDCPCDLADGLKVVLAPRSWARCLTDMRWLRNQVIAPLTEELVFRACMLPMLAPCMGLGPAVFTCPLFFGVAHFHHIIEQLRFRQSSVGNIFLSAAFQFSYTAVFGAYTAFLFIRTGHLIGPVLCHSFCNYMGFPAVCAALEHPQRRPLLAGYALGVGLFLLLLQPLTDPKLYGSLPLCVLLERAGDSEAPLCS
In short: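 Substrate was a fluorescent-labeled peptide from the carboxy terminus of farnesylated K-Ras. Cleavage was analyzed by reversed-phase HPLC. IC50 is reported in µg/mL.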

LoVo = test: Cytotoxicity against human LoVo cells harboring mutated K-Ras after 3 days; format: functional, cell-based; details: 72 h
PC-3 = test: Cytotoxicity against human PC3 cells harboring mutated PTEN and p53 after 3 days; format: functional, cell-based; details: PC-3, 72 h

IC50 (CAAX prenyl protease 2) [µM]	Structure (SMILES)	IC50 [1] [µg/mL]	IC50 (Caco-2) [µg/mL]	IC50 (LoVo) [µg/mL]	IC50 (PC-3) [µg/mL]
7.31	CCO[C@@H]1C[C@H]2[C@]3(C)CC[C@H]4[C@@](C)(CC)CCC[C@]4(C)[C@H]3C[C@H](OC(=O)CC(O)C(C)C)[C@]2(C)C2=C1C(C)(O)OC2=O (stereo not given in full)	4.4 (≈ 7.47 µM)	4.2 (≈ 7.13 µM)	2.9 (≈ 4.93 µM)	3.2 (≈ 5.43 µM)
17	CCC(O)CC(=O)O[C@H]1C[C@@H]2[C@@]3(C)CCC[C@](C)(CC)[C@@H]3CC[C@@]2(C)[C@@H]2C=CC3=C(C(=O)OC3(C)O)[C@@]12C (stereo not given in full)	> 10	6.2 (≈ 11.7 µM)	3.4 (≈ 6.43 µM)	3.7 (≈ 7 µM)
> 199	CCC(O)CC(=O)O[C@H]1C[C@H]2[C@@](C)(CC[C@H]3[C@@](C)(CC)CCC[C@]23C)[C@@H]2C[C@@H](O)C(C(C)=O)=C[C@@]12C (stereo not given in full)	> 10	> 10	> 10	> 10
73.5	CC[C@@]1(C)CCC[C@]2(C)[C@H]3C[C@H](OC(=O)CC(O)C(C)C)[C@]4(C)C=C(C(C)=O)[C@H](O)C[C@H]4[C@]3(C)CC[C@@H]12 (stereo not given in full)	9.5 (≈ 18.4 µM)	3.4 (≈ 6.58 µM)	7.6 (≈ 14.7 µM)	3.8 (≈ 7.35 µM)
